Assay [1] addresses Human immunodeficiency virus type 1 integrase (Human immunodeficiency virus 1, UniProt Q7ZJM1). Nature of the assay: Inhibition of HIV1 recombinant integrase expressed in Escherichia coli.
Assay [2] in a line: Antioxidant activity assessed as superoxide anion scavenging activity by xanthine oxidase oxidation system relative to control. In kind it is functional. The gist of the method:
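Superoxide produced by xanthine oxidase (1.4 × 10-8 units) with 0.1 mM xanthine in 40 mM sodium carbonate buffer pH 10.2 containing 0.1 mM EDTA, 50 µg/mL BSA and […]; 20 min at 25 °C, stopped with CuCl2. Formazan read at 560 nm; IC50 as concentration scavenging 50% of superoxide.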

Assay [3] deals with Radical scavenging activity. Description: Antioxidant activity assessed as DPPH free radical scavenging activity relative to control. The assay is classed as functional. The procedure, abridged: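 Test samples in EtOH mixed with 100 µM ethanolic DPPH, incubated 30 min at 37 °C; absorbance read at 515 nm. Percent inhibition calculated against ethanol-treated control; IC50 taken as concentration scavenging 50% of DPPH radicals.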

Assay [4] can be described thus: Antioxidant activity assessed as inhibition of 2,2'-azobis(2-amidinopropane)dihydrochloride-induced lipid peroxidation at 3.125 ug/ml by ferric thiocyanate system relative to control. The assay is classed as functional. The procedure, abridged:
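Linoleic acid emulsified in Tween, peroxidation induced by AAPH; oxidation followed by ferric thiocyanate method.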

Converted amounts (≈) assume the structure as drawn.

Human immunodeficiency virus type 1 integrase, sequence (Q7ZJM1 whole entry): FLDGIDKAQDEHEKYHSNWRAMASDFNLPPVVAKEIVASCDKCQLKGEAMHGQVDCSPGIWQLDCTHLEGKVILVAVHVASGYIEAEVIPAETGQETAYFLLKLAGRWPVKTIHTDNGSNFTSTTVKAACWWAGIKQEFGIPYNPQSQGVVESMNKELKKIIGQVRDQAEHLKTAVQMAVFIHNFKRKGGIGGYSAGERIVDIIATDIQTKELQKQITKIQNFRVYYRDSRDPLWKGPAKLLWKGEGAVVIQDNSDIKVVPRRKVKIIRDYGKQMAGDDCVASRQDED

Regarding `O=C(/C=C/c1ccc(O)c(O)c1)O[C@H]1[C@H](O)C[C@](O)(C(=O)O)C[C@H]1OC(=O)/C=C/c1ccc(O)c(O)c1`, the IC50 in assay [1] was 10.5 µM; in assay [2] it was 3.3 µg/mL (≈ 6.39 µM); in assay [3], 5.9 µg/mL (≈ 11.4 µM). The inhibition in assay [4] worked out at 51.7%.
`O=C(/C=C/c1ccc(O)c(O)c1)O[C@@H]1C[C@](O)(C(=O)O)C[C@@H](OC(=O)/C=C/c2ccc(O)c(O)c2)[C@H]1O`: the IC50 in assay [1] was 11.4 µM; in assay [2], 2.9 µg/mL (≈ 5.62 µM); in assay [3], 5.6 µg/mL (≈ 10.8 µM). Also, in assay [4], the inhibition was 51.5%.
Take `CCOC(=O)[C@@]1(O)C[C@@H](OC(=O)/C=C/c2ccc(O)c(O)c2)[C@H](O)[C@H](OC(=O)/C=C/c2cc(OC)c(O)c(OC)c2)C1`: the IC50 is 80.5 µM in assay [1], 2.7 µg/mL (≈ 4.59 µM) in assay [2] and 9.5 µg/mL (≈ 16.1 µM) in assay [3]. The inhibition in assay [4] was 53.8%.
Regarding `CCOC(=O)[C@]1(O)C[C@@H](O)[C@@H](OC(=O)/C=C/c2cc(OC)c(O)c(OC)c2)[C@H](OC(=O)/C=C/c2ccc(O)c(O)c2)C1`, the IC50 was 73.9 µM in assay [1], 2 µg/mL (≈ 3.4 µM) in assay [2] and 6.1 µg/mL (≈ 10.4 µM) in assay [3]. Also, in assay [4], the inhibition amounted to 54.9%.
For `COC(=O)[C@]1(O)C[C@@H](O)[C@@H](OC(=O)/C=C/c2cc(OC)c(O)c(OC)c2)[C@H](OC(=O)/C=C/c2ccc(O)c(O)c2)C1`, the figures for the IC50 in assay [1], in assay [2] and in assay [3] were 33.8 µM, 1.8 µg/mL (≈ 3.13 µM) and 8.3 µg/mL (≈ 14.4 µM), respectively. Also, the inhibition in assay [4] is 56%.
As to `COC(=O)[C@@]1(O)C[C@@H](OC(=O)/C=C/c2ccc(O)c(O)c2)[C@H](O)[C@H](OC(=O)/C=C/c2cc(OC)c(O)c(OC)c2)C1`, the IC50 was 41.1 µM in assay [1], 2.2 µg/mL (≈ 3.83 µM) in assay [2] and 8.5 µg/mL (≈ 14.8 µM) in assay [3]. The inhibition in assay [4] was 54.7%.
For `COc1cc(C(=O)O)ccc1O[C@@H]1O[C@H](COC(=O)/C=C/c2cc(OC)c(O)c(OC)c2)[C@@H](O)[C@H](O)[C@H]1O`, the IC50 was above 186 µM in assay [1], 46.3 µg/mL (≈ 86.3 µM) in assay [2] and 22.7 µg/mL (≈ 42.3 µM) in assay [3]. The inhibition in assay [4] turned out to be 38.4%.
With `O=C1O[C@H]([C@@H](O)CO)C(O)=C1O` [ASCORBIC ACID], the IC50 in assay [2] was above 50 µg/mL; in assay [3], 5.5 µg/mL (≈ 31.2 µM). The inhibition in assay [4] was determined as 44.1%.
Taken in the same sequence, the figures for `O=C(O)/C=C/c1ccc(O)c(O)c1` [CAFFEIC ACID] were 0.5 µg/mL (≈ 2.78 µM), 3.2 µg/mL (≈ 17.8 µM) and 54.1%.
As for `CCOC(=O)[C@]1(O)C[C@@H](O)[C@@H](O)[C@H](OC(=O)/C=C/c2ccc(O)c(O)c2)C1` [ETHYL CHLOROGENATE], the IC50 in assay [1] is 116 µM; in assay [2], 1 µg/mL (≈ 2.62 µM); in assay [3] it was 7.1 µg/mL (≈ 18.6 µM). In addition, in assay [4], the inhibition was 51.1%.
In the case of `COC(=O)C1=CO[C@@H](O[C@@H]2O[C@H](CO)[C@@H](O)[C@H](O)[C@H]2O)[C@@H]2C(CO)=CC[C@H]12` [GENIPOSIDE], the IC50 in assay [1] is above 257 µM; in assay [2] it was above 50 µg/mL; in assay [3], above 50 µg/mL. Moreover, in assay [4], the inhibition was found to be 2%.
In the case of `O=C(O)C1=CO[C@@H](O[C@@H]2O[C@H](CO)[C@@H](O)[C@H](O)[C@H]2O)[C@@H]2C(CO)=CC[C@H]12` [GENIPOSIDIC ACID], the IC50 in assay [1] is above 267 µM; in assay [2], above 50 µg/mL; in assay [3], above 50 µg/mL. The inhibition in assay [4] was found to be 4.8%.
`O=c1c(O[C@@H]2O[C@H](CO)[C@@H](O)[C@H](O)[C@H]2O)c(-c2ccc(O)c(O)c2)oc2cc(O)cc(O)c12` [ISOQUERCETIN]: the results for the IC50 in assay [2] and in assay [3] were 3.4 µg/mL (≈ 7.32 µM) and 16.6 µg/mL (≈ 35.7 µM), respectively. Further, in assay [4], the inhibition turned out to be 49.9%.
Taken in the same sequence, the figures for `O=C(O)c1ccc(O)c(O)c1` [PROTOCATECHUIC ACID] were 13 µg/mL (≈ 84.3 µM), 6.9 µg/mL (≈ 44.8 µM) and 38.1%.
The like results for `O=c1c(O)c(-c2ccc(O)c(O)c2)oc2cc(O)cc(O)c12` [QUERCETIN] were, in that order, above 50 µg/mL, 5.9 µg/mL (≈ 19.5 µM) and 54.2%.
Regarding `Oc1ccc(/C=C/c2cc(O)cc(O)c2)cc1` [RESVERATROL], the IC50 was found to be 37.9 µg/mL (≈ 166 µM) in assay [2] and 17.1 µg/mL (≈ 74.9 µM) in assay [3]. Further, in assay [4], the inhibition was 39.1%.
VITAMIN E [listing 1 of 2 here]: the results for the IC50 in assay [2] and in assay [3] were above 50 µg/mL and 9.4 µg/mL, respectively.
Take VITAMIN E [listing 2 of 2 here]: the inhibition in assay [4] was found to be 61.2%.

A word on the IC50: it is the point on the concentration scale where inhibition reaches its midpoint. What is called inhibition is the drop in the measured response relative to a control, in per cent.
